The source made the active and inactive calls. The calls are words filed in the database; no cut-off is given here.
What was measured:
[1] = system: SK-MEL-28; assay: Down regulation of methyltetrahydrofolate reductase mRNA expression in human SkMel28 cells at 20 uM after 24 hrs; type: functional, cell-based
Method in brief: (§1)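 SkMel-28 cells treated and mRNA quantified by SYBR Green real-time PCR (95 °C 15 min; 40-50 cycles 94 °C 30 s, 55 °C 30 s, 72 °C 1 min), triplicate reactions, at least two independent experiments; melting-curve specificity check; expression relative to normal human epidermal melanocytes.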

[2] = system: Caco-2; assay: Antiproliferative activity against human Caco-2 cells after 6 days by MTT assay; type: functional, cell-based; details: Caco-2, 144 h
Method in brief: (§2)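 ATCC lines kept in medium with 10% FCS and antibiotics; plated at 1000 cells/well, grown to 50-60% confluence, then exposed for 6 days. Viability by MTT, formazan read at 570 nm; IC50 derived.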

[3] = Antioxidant activity assessed as ABTS radical scavenging activity; type: functional
Method in brief: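 ABTS radical cation generated from ABTS (150 μM) with H2O2 (75 μM) and HRP (0.25 μM) in citrate-phosphate pH 4.5, diluted in 5 mM PBS pH 7.4 to A734 0.70, pre-warmed 30 °C. Compounds in PBS (50 μM stock) at four concentrations within the Trolox dose-response range, triplicates; A734 read 1 min after mixing; TEAC derived from Trolox curve.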

[4] = system: SK-MEL-28; assay: Antiproliferative activity against human SkMel28 cells after 6 days by MTT assay; type: functional, cell-based; details: SK-MEL-28, 144 h; method in brief: as §2
[5] = system: MCF7; assay: Antiproliferative activity against human MCF7 cells after 6 days by MTT assay; type: functional, cell-based; details: MCF7, 144 h; method in brief: as §2
[6] = system: SK-MEL-28; assay: Growth inhibition of human SkMel28 cells at 20 uM after 6 days; type: functional, cell-based
[7] = system: SK-MEL-28; assay: Down regulation of DHFR mRNA expression in human SkMel28 cells at 20 uM after 24 hrs; type: functional, cell-based; method in brief: as §1
[8] = system: SK-MEL-28; assay: Down regulation of thymidylate synthase mRNA expression in human SkMel28 cells at 20 uM after 24 hrs; type: functional, cell-based; method in brief: as §1
[9] = Antiproliferative activity against human H1264 cells after 6 days by MTT assay; type: functional, cell-based; details: H1264, 144 h; method in brief: as §2
[10] = system: Caco-2; assay: Growth inhibition of human Caco-2 cells at 25 uM after 6 days; type: functional, cell-based
Method in brief: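 Caco-2 cells treated 6 days with 25 μM compound; MTT viability expressed as percent of untreated control (100%); mean of three independent experiments ± SD.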

[11] = biological target: T1, Dihydrofolate reductase (Homo sapiens) (UniProt P00374); assay: Dissociation constant for binding to free human recombinant DHFR by fluorescence titration
T1 sequence (whole entry): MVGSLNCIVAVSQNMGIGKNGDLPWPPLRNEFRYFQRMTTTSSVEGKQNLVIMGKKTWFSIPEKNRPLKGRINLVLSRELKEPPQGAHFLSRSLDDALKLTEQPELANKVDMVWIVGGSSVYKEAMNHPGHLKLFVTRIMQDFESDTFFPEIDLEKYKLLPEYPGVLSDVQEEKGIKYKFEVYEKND

[12] = biological target: T1, Dihydrofolate reductase (Homo sapiens); assay: Inhibition of human recombinant DHFR at 100 uM
Method in brief: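 Recombinant human DHFR activity at 25 °C followed as drop in NADPH/DHF absorbance at 340 nm in Mes 0.025 M, sodium acetate 0.025 M, Tris 0.05 M, NaCl 0.1 M, pH 7.4, with 1 mM ascorbic acid; reaction started with enzyme; compounds at 100 μM; activity relative to no-compound control, mean of five experiments.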

[13] = Stability in human HT29 cells assessed as half life; type: ADME, cell-based; details: HT-29 cells
[14] = Prooxidant activity assessed as enhancement of NADPH oxidation at 50 uM; type: functional
Method in brief: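 Rate of NADPH (0.1 mM) oxidation measured with 50 μM catechin in sodium-phosphate buffer, pH 7.4, 37 °C. Read-out is the fall in NADPH absorbance at 340 nm. Runs were done with and without bovine liver SOD at 10 μg/mL.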

In the case of `COc1cc(C(=O)O[C@@H]2Cc3c(O)cc(O)cc3O[C@@H]2c2ccc(O)c(O)c2)cc(OC)c1OC`, the Activity [1] is reported as “Active”, the IC50 [2] is reported as 33000 nM and the Activity [3] is reported as 1.9 mM. The IC50 [4] was 2900 nM, the IC50 [5] was 80000 nM and the Activity [6] was “Active”. The Activity [7] was “Active”, the Activity [8] was “Active” and the IC50 [9] was 18000 nM. For the same molecule, the Activity [10] was “Active” and the Kd [11] was 2100 nM.
With `Oc1cc(O)c2c(c1)O[C@H](c1ccc(O)c(O)c1)[C@H](O)C2` the Activity [12] was “inactive”.
For `O=C(O[C@@H]1Cc2c(O)cc(O)cc2O[C@@H]1c1cc(O)c(O)c(O)c1)c1cc(O)c(O)c(O)c1` [EPIGALOCATECHIN GALLATE], the half-life [13] was < 2 h, the Activity [3] was 4.8 mM and the Activity [14] was “Active”. For the same molecule, the Activity [10] was “Active” and the Kd [11] was 920 nM.
In the case of `O=C(O[C@@H]1Cc2c(O)cc(O)cc2O[C@@H]1c1ccc(O)c(O)c1)c1cc(O)c(O)c(O)c1`, the Activity [3] is reported as 4.9 mM, the Activity [10] is reported as “Active” and the Kd [11] is reported as 1780 nM.
VITAMIN E showed an Activity [3] of 1 mM.
In the case of `Oc1cc(O)c2c(c1)O[C@H](c1cc(O)c(O)c(O)c1)[C@H](O)C2`, the Activity [14] is reported as “Active” and the Activity [12] is reported as “inactive”.

Source: ChEMBL document CHEMBL1142382, “Synthesis and biological activity of a 3,4,5-trimethoxybenzoyl ester analogue of epicatechin-3-gallate” (J Med Chem, 2008)
